These results are taken from ChEMBL document CHEMBL1144909, “Design, synthesis, and biological evaluation of a series of fluoroquinoanthroxazines with contrasting dual mechanisms of action against topoisomerase II and G-quadruplexes” (J Med Chem, 2003).

As usually defined, the inhibition is the percentage by which the read-out fell short of the control. The term IC50 denotes the concentration that gives 50% inhibition. Lower therefore signals greater potency in that assay.

Assay [1] deals with RPMI-8226. Kind of assay: Cytotoxicity of compound against 8226/DOX1V cells. It is filed as functional, Homo sapiens. The essentials: (§1)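 MTT assay. Exponentially growing cells (1–2 × 10^3 per well) seeded day 0; graded compound concentrations added day 1; on day 4, MTT (1 mg/mL in DPBS) added for 4 h at 37 °C. 8226/S (RPMI 8226 myeloma) and doxorubicin-resistant, topoisomerase II-reduced 8226/DOX1V; MCF7 breast cells. Myeloma values are the mean ± SD of four experiments; IC50 in μM.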

Assay [2] deals with RPMI-8226. Kind of assay: Cytotoxicity of compound against 8226/S cells. It is filed as functional, Homo sapiens. The essentials: as §1
Assay [3] concerns the target T1, DNA topoisomerase II (Homo sapiens) (UniProt P11388+Q02880). Description: Inhibition against decatenation activity of DNA topoisomerase II at a concentration of 100 uM. In kind it is protein assay. The method, boiled down: (§2)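 Human topoisomerase II (2 units) was then added for 30 min at 37 °C. Sarkosyl stop; products resolved on 1% agarose with ethidium bromide; decatenated kDNA quantified by densitometry.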

A further assay deals with MCF7. Description: Cytotoxicity of compound was tested against MCF-7 breast cancer cells. In kind it is functional, cell-based. The note with it: Homo sapiens. The essentials: as §1
For assay [4], the target named is T2, DNA polymerase I, thermostable (Thermus aquaticus, UniProt P19821). Kind of assay: Inhibition of Taq DNA polymerase.
The target in assay [5] is T2, DNA polymerase I, thermostable. Description: Inhibition of Taq DNA polymerase by TRAP assay.
The nature of assay [6]: Ratio of cytotoxicity of DOX1V/S cells. In kind it is functional. The method, boiled down:
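Ratio of IC50 in 8226/DOX1V (doxorubicin-resistant, reduced topoisomerase II) to IC50 in parental 8226/S. Both IC50s come from a 3-day MTT assay, each the mean of four experiments.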

In assay [7] the target is T1, DNA topoisomerase II (Homo sapiens). Description: Inhibition against decatenation activity of DNA topoisomerase II at a concentration of 3.2 uM. It is filed as protein assay. The essentials: as §2

Activity calls are given as the source filed them. The rule behind the calls is not given here.

T2 sequence (P19821 whole entry): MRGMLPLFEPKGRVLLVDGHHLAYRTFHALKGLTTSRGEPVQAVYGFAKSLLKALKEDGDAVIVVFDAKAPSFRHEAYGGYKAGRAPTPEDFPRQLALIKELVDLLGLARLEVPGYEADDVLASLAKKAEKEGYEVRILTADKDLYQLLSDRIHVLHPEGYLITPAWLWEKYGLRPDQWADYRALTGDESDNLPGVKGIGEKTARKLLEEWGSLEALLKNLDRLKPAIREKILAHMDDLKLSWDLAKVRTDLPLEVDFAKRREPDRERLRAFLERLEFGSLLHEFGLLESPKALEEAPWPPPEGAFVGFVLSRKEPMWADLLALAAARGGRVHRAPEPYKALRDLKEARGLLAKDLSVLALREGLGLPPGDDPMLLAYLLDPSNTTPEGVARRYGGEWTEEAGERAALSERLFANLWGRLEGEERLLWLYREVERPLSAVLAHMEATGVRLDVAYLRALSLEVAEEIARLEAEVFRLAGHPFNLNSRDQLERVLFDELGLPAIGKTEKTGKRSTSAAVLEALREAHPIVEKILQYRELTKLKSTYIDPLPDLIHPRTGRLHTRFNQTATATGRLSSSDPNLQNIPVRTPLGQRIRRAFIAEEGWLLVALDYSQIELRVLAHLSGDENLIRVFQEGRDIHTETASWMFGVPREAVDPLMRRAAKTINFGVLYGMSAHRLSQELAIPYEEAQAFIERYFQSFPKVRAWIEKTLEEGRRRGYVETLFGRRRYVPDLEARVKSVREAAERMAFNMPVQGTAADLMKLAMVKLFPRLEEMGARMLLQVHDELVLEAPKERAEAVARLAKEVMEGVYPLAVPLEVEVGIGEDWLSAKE

In the case of `N[C@@H]1CCN(c2c(F)cc3c(=O)c(C(=O)O)cn4c3c2Oc2c-4ccc3c2ccc2ccccc23)C1`, the Average in the assay with RPMI-8226 [1] is 0.501 µM; in the assay with RPMI-8226 [2], 0.324 µM. For the same molecule, in assay [3], the inhibition result is “inactive”. In addition, the IC50 worked out at 0.46 µM in the assay on MCF7, 0.06 µM in assay [4] and 5.6 µM in assay [5]. Moreover, the Ratio in assay [6] amounted to 1.55.

Consider `COc1cccc2c1C(=O)c1c(O)c3c(c(O)c1C2=O)C[C@@](O)(C(=O)CO)C[C@@H]3O[C@H]1C[C@H](N)[C@H](O)[C@H](C)O1` [DOXORUBICIN], for which the Average came to 0.32 µM with RPMI-8226 [1] and 0.037 µM with RPMI-8226 [2]. Also, the Ratio in assay [6] was determined as 8.65.

Consider `N[C@@H]1CCN(c2c(F)cc3c(=O)c(C(=O)O)cn4c3c2Oc2cc3c(ccc5ccccc53)cc2-4)C1`, for which the Average in the assay with RPMI-8226 [1] was more than 10 µM; with RPMI-8226 [2], 5.46 µM. Moreover, the inhibition result in assay [3] is “inactive”. Also, the IC50 came to 4.3 µM with MCF7 and 2.4 µM in assay [4].

Take `N[C@H]1CCN(c2c(F)cc3c(=O)c(C(=O)O)cn4c3c2Oc2ccccc2-4)C1`: in assay [7], the inhibition was found to be 50%.

Turning to `N[C@H]1CCN(c2c(F)cc3c(=O)c(C(=O)O)cn4c3c2Oc2c-4ccc3c2ccc2ccccc23)C1`, the Average in the assay with RPMI-8226 [1] is 2.775 µM; with RPMI-8226 [2], 0.69 µM. In addition, the inhibition result in assay [3] was “inactive”. Further, the 50% inhibitory concentration (IC50) in the assay with MCF7 amounted to 1.1 µM; in assay [4], 0.67 µM; in assay [5], 21 µM. Besides, in assay [6], the Ratio was determined as 4.02.

With `N[C@H]1CCN(c2c(F)cc3c(=O)c(C(=O)O)cn4c3c2Oc2cc3c(ccc5ccccc53)cc2-4)C1`, the Average in the assay with RPMI-8226 [1] and in the assay on RPMI-8226 [2] was more than 10 µM in each case. Also, the inhibition entry in assay [3] was “inactive”. Moreover, the figures for the IC50 (in the assay with MCF7; in assay [4]) were 14.2 µM and 5.7 µM, respectively.
